Experiments:
[1] = target: T1, Hexokinase-2 (Homo sapiens) (UniProt P52789); assay: Inhibition of recombinant human HK2 using [U-14C]-labeled glucose as substrate in presence of ATP and NADP by G6PD enzyme coupled spectrophotometric assay; settings: in the assay text read “glucose” for “[U-14C]-labeled glucose”
T1 sequence (whole entry): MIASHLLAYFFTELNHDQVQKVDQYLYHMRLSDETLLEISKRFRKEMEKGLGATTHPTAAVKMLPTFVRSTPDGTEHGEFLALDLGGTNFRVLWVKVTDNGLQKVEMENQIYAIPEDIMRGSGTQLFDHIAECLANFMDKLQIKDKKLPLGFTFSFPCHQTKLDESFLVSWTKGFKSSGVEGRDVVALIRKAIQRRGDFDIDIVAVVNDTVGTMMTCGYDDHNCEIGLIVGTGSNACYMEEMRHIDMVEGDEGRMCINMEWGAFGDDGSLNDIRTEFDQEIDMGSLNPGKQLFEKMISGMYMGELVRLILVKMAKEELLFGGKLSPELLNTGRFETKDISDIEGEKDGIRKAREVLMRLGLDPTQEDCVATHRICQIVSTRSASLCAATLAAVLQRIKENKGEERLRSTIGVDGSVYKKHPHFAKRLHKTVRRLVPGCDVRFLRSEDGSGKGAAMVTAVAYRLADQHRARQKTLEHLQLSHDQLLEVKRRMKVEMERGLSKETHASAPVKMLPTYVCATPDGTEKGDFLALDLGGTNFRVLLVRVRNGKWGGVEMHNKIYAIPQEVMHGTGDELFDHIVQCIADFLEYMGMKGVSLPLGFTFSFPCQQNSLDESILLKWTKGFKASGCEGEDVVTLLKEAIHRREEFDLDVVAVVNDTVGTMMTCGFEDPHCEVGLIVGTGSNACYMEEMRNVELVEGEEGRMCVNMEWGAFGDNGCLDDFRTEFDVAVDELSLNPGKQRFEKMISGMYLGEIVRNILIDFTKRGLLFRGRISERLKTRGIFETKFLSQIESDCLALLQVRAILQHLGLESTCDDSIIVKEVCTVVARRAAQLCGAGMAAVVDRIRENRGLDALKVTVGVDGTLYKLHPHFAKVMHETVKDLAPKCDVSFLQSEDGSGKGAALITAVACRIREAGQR
Outline: (§1)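 Coupled hexokinase assay at 340 nm following G6P-dependent NADP→NADPH conversion. Enzyme source is freshly prepared, centrifuged undifferentiated P19 lysate supernatant or recombinant human HKII. Buffer: 100 mM Tris-HCl pH 8.0, 0.5 mM EDTA, 10 mM MgCl2, 2 mM glucose, 0.1 mM NADP, 0.1 U/ml G6PD. Preincubated 10 min at 37°C; reaction started with 10 mM ATP. Means ± SD, 4 experiments, at least 4 repeats each.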

P19 [2] = assay: Cytotoxicity against undifferentiated mouse P19 cells assessed as metabolic activity at 1 to 100 uM after 24 hrs by resazurin assay relative to control; format: functional
Outline: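 Metabolic activity by resazurin reduction in undifferentiated (P19SCs) or differentiated (P19dCs) P19 cells. Exposure to 1, 10 or 100 µM for 24, 48 or 72 h. Read-out relative to untreated control. Significance vs control at p<0.05.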

P19 [3] = assay: Cytotoxicity against undifferentiated mouse P19 cells assessed as cell mass at 1 to 100 uM after 48 hrs by SRB assay relative to control; format: functional
Outline: (§2)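 Cell mass by SRB assay in P19 cells (CRL-1825), either undifferentiated (P19SCs) or differentiated (P19dCs). Cells exposed to 1, 10 or 100 µM for 24, 48 or 72 h. Values expressed relative to untreated control. Means ± SD from at least 4 independent measurements, 6 repeats each. Significance vs control at p<0.05.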

P19 [4] = assay: Cytotoxicity against differentiated mouse P19 cells assessed as mitochondrial superoxide anion level at 1 uM after 24 hrs by MitoSox dye based fluorescence assay relative to control; format: functional
Outline: (§3)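 Undifferentiated (P19SCs) or differentiated (P19dCs) P19 cells incubated 24 or 72 h with 1 or 100 µM. Mitochondrial membrane potential and mitochondrial superoxide levels measured and expressed relative to untreated control. Means ± SD from 4 independent measurements, at least 4 repeats each. Significance at p<0.05.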

[5] = target: T2, Hexokinase-2 (Mus musculus) (UniProt O08528); assay: Inhibition of HK2 isolated from mouse undifferentiated P19 cell lysates using [U-14C]-labeled glucose as substrate in presence of ATP and NADP by G6PD enzyme coupled spectrophotometric assay; settings: in the assay text read “glucose” for “[U-14C]-labeled glucose”; outline: as §1
T2 sequence (whole entry): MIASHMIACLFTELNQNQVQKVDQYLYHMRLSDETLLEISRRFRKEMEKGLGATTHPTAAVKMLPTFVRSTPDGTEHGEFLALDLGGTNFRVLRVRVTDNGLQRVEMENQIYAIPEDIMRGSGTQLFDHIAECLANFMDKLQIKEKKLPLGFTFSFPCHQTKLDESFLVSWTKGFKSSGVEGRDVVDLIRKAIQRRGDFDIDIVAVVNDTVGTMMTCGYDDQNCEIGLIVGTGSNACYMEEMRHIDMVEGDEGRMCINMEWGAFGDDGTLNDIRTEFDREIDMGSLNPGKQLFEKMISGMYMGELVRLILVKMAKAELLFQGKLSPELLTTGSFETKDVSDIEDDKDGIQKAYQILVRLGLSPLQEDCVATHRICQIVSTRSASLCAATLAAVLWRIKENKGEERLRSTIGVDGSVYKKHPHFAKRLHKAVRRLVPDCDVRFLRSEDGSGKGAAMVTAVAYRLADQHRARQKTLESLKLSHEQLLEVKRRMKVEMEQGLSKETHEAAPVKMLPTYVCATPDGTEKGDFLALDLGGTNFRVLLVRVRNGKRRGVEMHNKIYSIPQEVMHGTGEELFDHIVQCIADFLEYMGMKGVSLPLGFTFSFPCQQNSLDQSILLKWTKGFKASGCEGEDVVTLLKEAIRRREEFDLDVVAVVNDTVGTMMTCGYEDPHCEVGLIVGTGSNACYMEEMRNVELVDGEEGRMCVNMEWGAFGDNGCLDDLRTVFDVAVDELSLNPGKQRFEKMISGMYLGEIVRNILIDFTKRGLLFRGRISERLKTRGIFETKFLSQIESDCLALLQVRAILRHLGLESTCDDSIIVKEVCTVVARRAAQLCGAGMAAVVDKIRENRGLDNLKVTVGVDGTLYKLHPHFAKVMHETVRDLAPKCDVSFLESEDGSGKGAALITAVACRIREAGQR

P19 [6] = assay: Cytotoxicity against undifferentiated mouse P19 cells assessed as cell mass at 1 to 100 uM after 72 hrs by SRB assay relative to control; format: functional; outline: as §2
P19 [7] = assay: Cytotoxicity against undifferentiated mouse P19 cells assessed as mitochondrial membrane potential at 1 uM after 24 hrs by TMRF dye based fluorescence assay relative to control; format: functional; outline: as §3
P19 [8] = assay: Cytotoxicity against undifferentiated mouse P19 cells assessed as mitochondrial membrane potential at 1 uM after 72 hrs by TMRF dye based fluorescence assay relative to control; format: functional; outline: as §3
P19 [9] = assay: Cytotoxicity against differentiated mouse P19 cells assessed as mitochondrial membrane potential at 100 uM after 72 hrs by TMRF dye based fluorescence assay relative to control; format: functional; outline: as §3

## O=C(c1ccc2c(c1)C(=O)N(c1cccc(O)c1)C2=O)c1ccc2c(c1)C(=O)N(c1cccc(O)c1)C2=O
[1]
  inhibition: Dose-dependent effect
P19 [2]
  Activity: 102.6%
P19 [3]
  Activity: 79.9%
P19 [4]
  Activity: 112.2%
[5]
  inhibition: Dose-dependent effect
P19 [6]
  Activity: 58.9%
P19 [7]
  Activity: 86%
P19 [8]
  Activity: 110.4%
P19 [9]
  Activity: 50.9%
